# Measurements taken from ChEMBL document CHEMBL1770118, “A new class of β-carboline alkaloid-peptide conjugates with therapeutic efficacy in acute limb ischemia/reperfusion injury” (Eur J Med Chem, 2011).
# The source made the active and inactive calls. No cut-off for these calls is given here. *1 amine or outer side, *2 acyl side, *3 side chain or, on linkers, in order; H or OH if unused. Where a SMILES comes first, the peptide text is derived from it. [ ]: non-standard residue; d: D form. X2 = COc1cc([C@@H]2c3[nH]c4ccccc4c3C[C@@H](C(=O)[*:2])N2[*:1])ccc1O; X3 = COc1ccc([C@@H]2c3[nH]c4ccccc4c3C[C@@H](C(=O)[*:2])N2[*:1])cc1; X1 = O=C([C@@H]1Cc2c([nH]c3ccccc23)[C@@H](c2ccccc2O)N1[*:1])[*:2]
# Tests used:
# Rattus norvegicus = assay: Antithrombotic activity in Wistar rat assessed as reduction of dry thrombus weight at 10 umol/kg; format: functional, organism-based
# PC-12 [1] = assay: Antioxidant activity in rat PC12 cells assessed as protection against nitric oxide-induced reduction of cell viability pretreated 1 he before nitric oxide challenge incubated for 1 hr followed by washout measured after 14 hrs by MTT assay; format: functional, cell-based
# How it was run: (§1)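 PC12 cells were grown in DMEM with 10% heat-inactivated horse serum and 5% FBS, then seeded at 20,000/well on poly-lysine. After 24 h, cells were pretreated with compound at five concentrations for 1 h. Damage was 1 h with: NO, 2 mM sodium nitroprusside; H₂O₂, 1 mM; ·OH, H₂O₂/Fe(II). Medium was replaced, and MTT survival was read after 14 h. EC50 was derived.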
# PC-12 [2] = assay: Antioxidant activity in rat PC12 cells assessed as protection against hydrogen peroxide-induced reduction of cell viability pretreated 1 he before […] incubated for 1 hr followed by washout measured after 14 hrs by MTT assay; format: functional, cell-based; how it was run: as §1
# PC-12 [3] = assay: Antioxidant activity in rat PC12 cells assessed as protection against hydroxyl radical-induced reduction of cell viability pretreated 1 he before […] incubated for 1 hr followed by washout measured after 14 hrs by MTT assay; format: functional, cell-based; how it was run: as §1
Compound,Activity (Rattus norvegicus),EC50 (PC-12 [1]),EC50 (PC-12 [2]),EC50 (PC-12 [3])
COc1cc([C@H]2N[C@H](C(=O)NCC(=O)N[C@@H](CCCNC(=N)N)C(=O)N3CCC[C@H]3C(=O)N[C@@H](C)C(=O)N[C@@H](CCCCN)C(=O)O)Cc3c2[nH]c2ccccc32)ccc1O (H-[X2]GRPAK-OH),Active,,,
C[C@H](NC(=O)[C@@H]1CCCN1C(=O)[C@H](CCCNC(=N)N)NC(=O)CNC(=O)[C@@H]1Cc2c([nH]c3ccccc23)[C@@H](c2ccccc2O)N1)C(=O)N[C@@H](CCCCN)C(=O)O (H-[X1]GRPAK-OH),Active,,,
O=C(O)[C@@H]1Cc2c([nH]c3ccccc23)[C@@H](c2ccccc2O)N1,,77 µM,38 µM,72 µM
COc1cc([C@H]2N[C@H](C(=O)O)Cc3c2[nH]c2ccccc32)ccc1O,,77 µM,38 µM,72 µM
COc1ccc([C@H]2N[C@H](C(=O)NCC(=O)N[C@@H](CCCNC(=N)N)C(=O)N3CCC[C@H]3C(=O)N[C@@H](C)C(=O)N[C@@H](CCCCN)C(=O)O)Cc3c2[nH]c2ccccc32)cc1 (H-[X3]GRPAK-OH),Active,,,
COc1ccc([C@H]2N[C@H](C(=O)O)Cc3c2[nH]c2ccccc32)cc1,,77 µM,38 µM,72 µM
C[C@H](NC(=O)[C@@H]1CCCN1C(=O)[C@H](CCCN=C(N)N)NC(=O)CN)C(=O)N[C@@H](CCCCN)C(=O)O (H-GRPAK-OH),Active,,,
COc1cc([C@H]2N[C@H](C(=O)N[C@@H](C)C(=O)N[C@@H](CCCNC(=N)N)C(=O)N3CCC[C@H]3C(=O)N[C@@H](C)C(=O)N[C@@H](CCCCN)C(=O)O)Cc3c2[nH]c2ccccc32)ccc1O (H-[X2]ARPAK-OH),Active,,,
C[C@H](N)C(=O)N[C@@H](CCCN=C(N)N)C(=O)N1CCC[C@H]1C(=O)N[C@@H](C)C(=O)N[C@@H](CCCCN)C(=O)O (H-ARPAK-OH),Active,,,
COc1ccc([C@H]2N[C@H](C(=O)N[C@@H](C)C(=O)N[C@@H](CCCNC(=N)N)C(=O)N3CCC[C@H]3C(=O)N[C@@H](C)C(=O)N[C@@H](CCCCN)C(=O)O)Cc3c2[nH]c2ccccc32)cc1 (H-[X3]ARPAK-OH),Active,,,
C[C@H](NC(=O)[C@@H]1Cc2c([nH]c3ccccc23)[C@@H](c2ccccc2O)N1)C(=O)N[C@@H](CCCNC(=N)N)C(=O)N1CCC[C@H]1C(=O)N[C@@H](C)C(=O)N[C@@H](CCCCN)C(=O)O (H-[X1]ARPAK-OH),Active,,,
